Bioassay records from PubChem.
WT yeast gro inh – growth inhibition of WT strain, primary screen, mitochondrial fusion inhibitor project, WT and mutant strains, chemical genetic | mitochondrial fusion phenotypic screen | inhibition, % at 10 µM | 2.1% of 190,000 active | AID 1362, 2008; in the data active = inhibition above about 58%; tested in S. cerevisiae
CHOP inh – inhibitors of CHOP promoter induction, primary screen, cell-based, unfolded protein response, luciferase reporter; CHO-K1 CHOP-promoter luciferase, tunicamycin-induced, 15-18 h; inhibition, % at 10 µM; 3.8% of 220,000 active;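 active = compounds that reduced the stress-induced luciferase reporter signal by more than about 70% of percent inhibition, limit read from the data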;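 note: 0% = tunicamycin plus vehicle and 100% = wells without tunicamycin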
EBV gp42 block – Epstein-Barr virus gp42 inhibitors, primary screen, biochemical, uHTS, fluorescence polarization; Fluorescence polarization binding assay, mP read-out; 0.42% of 220,000 active; Glycoprotein 42 (Epstein-Barr virus (strain AG876)), Q1HVG2; inhibition, % (tested at 21.74 µM); in the data active = inhibition above about 50%
Target sequence (Q1HVG2 whole entry, looked up): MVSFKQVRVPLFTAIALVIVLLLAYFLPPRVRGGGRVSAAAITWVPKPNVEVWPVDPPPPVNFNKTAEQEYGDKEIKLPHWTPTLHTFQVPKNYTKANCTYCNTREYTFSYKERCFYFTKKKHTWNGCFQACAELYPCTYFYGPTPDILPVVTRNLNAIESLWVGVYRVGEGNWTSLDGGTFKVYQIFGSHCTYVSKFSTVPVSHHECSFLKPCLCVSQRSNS
Tb MetRS inh – T. brucei MetRS inhibitors, primary screen, biochemical, luminescence. methionyl-tRNA synthetase (Trypanosoma brucei brucei). purified T. brucei MetRS, ATP depletion, Kinase-Glo luminescence. inhibition, % at 11.9 µM. 0.4% of 360,000 active;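 active = inhibition above a per-plate cutoff of the control wells' mean inhibition plus 3 SD, cut at about 5.5% in these data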;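 note: 0% = DMSO wells median and 100% = median of wells with control inhibitor compound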
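Material: T. brucei methionyl-tRNA synthetase, purified; reagent: substrates ATP, L-methionine and bulk Escherichia coli tRNA; dosing: 11.9 µM single point; timing: 15 min plus 2 h at 25 °C; detection: luminescence of leftover ATP; evaluation: % inhibition; control set: DMSO-only wells as low control; replicates: singlicate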
NR3A LBD binder – binders of NR3A ligand-binding domain, primary screen, biophysical, differential scanning fluorimetry, uHTS | NR3A LBD differential scanning fluorimetry, Tm shift; 0% = protein alone, 100% = glycine-bound protein | Tm shift relative to glycine control, % at 25 µM | 2.5% of 340,000 active;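 active = melting temperature shift of at least 10% of the positive control shift, at one fixed dose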
MPTP inh – mitochondrial permeability transition pore inhibitors, primary screen, biochemical, isolated mouse mitochondria, absorbance | Ca2+ swelling absorbance, 30 min | inhibition, % at 10 µM | 1.4% of 360,000 active;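 active = inhibition of 50% or more, scaled per plate between neutral and stimulator controls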;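 note: 0% = DMSO wells given calcium and 100% = 1 mM EGTA wells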
Tb MetRS conf – T. brucei MetRS inhibitors, confirmation, biochemical, luminescence. shares compounds with Tb MetRS inh. T. brucei MetRS enzyme, luminescence (ATP depletion). inhibition, % at 11.9 µM. 93% of 1,400 active. AID 624412, 2012; in the data active = inhibition above about 7%
Jurkat cytotox – Jurkat T cell cytotoxicity, cytotoxicity control for T. brucei MetRS inhibitor project, luminescence, high throughput; shares compounds with Tb MetRS inh; Jurkat cells viability, ATP luminescence; inhibition, % at 8.3 µM; 12% of 1,400 active; AID 624413, 2012; in the data active = inhibition above about 15%;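 note: 0% = vehicle and 100% = reference inhibitor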
TbMetRS FP orth – T. brucei MetRS inhibitors, orthogonal assay for T. brucei MetRS inhibitor project, biochemical, fluorescence polarization | shares compounds with Tb MetRS inh | 44% of 1,400 active | AID 651607, 2012 | inhibition, % at 11.9 µM | purified T. brucei MetRS; in the data active = inhibition above about 17%;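 note: 0% = vehicle wells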
Numbers without * were called inactive; . = no result shown. In the library only some 6.4% were active in any assay of this set; here they are far more common.

SMILES	WT yeast gro inh	CHOP inh	EBV gp42 block	Tb MetRS inh	NR3A LBD binder	MPTP inh	Tb MetRS conf	Jurkat cytotox	TbMetRS FP orth
COc1cc(NC(=O)c2cccs2)c(C(=O)OCC(=O)c2cc(C)n(-c3ccc(F)cc3)c2C)cc1OC	3	48	-27	-1	-2	3	.	.	.
COc1ccc(-c2ccc(OC)c([C@H]3[C@@H]4C=CCC[C@@]4(C)C(=O)N3Cc3ccccc3)c2)cc1OC	.	10	2	0	2	-1	.	.	.
Cc1nnc(NC(=O)c2ccc(-c3ccc([N+](=O)[O-])cc3)o2)s1	.	.	.	0	-22	-2	.	.	.
COc1cccc(CNC(=O)CSc2nc3ccc(C)cc3[nH]2)c1	.	.	.	5.8*	0	1	20*	-3	8
CC(=O)Nc1ccc(S(=O)(=O)NNC(=S)NCc2ccco2)cc1	.	.	.	1	2	0	.	.	.
COc1ccc(N2CC(C(=O)N/N=C/c3c[nH]c4ccccc34)CC2=O)cc1 (stereo not drawn)	3	26	-4	0	-4	1	.	.	.
O=C(CCn1c(=O)oc2ccccc21)Nc1ccc2c(c1)OCCO2	-5	-13	-7	21*	-3	1	0	14	1
O=C(O)c1ccc(-n2c(O)c(C=C3N=c4ccccc4=N3)sc2=S)cc1	.	4	-7	7.8*	-2	8	33*	-5	11
Oc1oc(-c2ccc(Br)cc2)nc1C=Nc1ccc(Br)cn1	-4	-13	-21	8.7*	-2	4	65*	-4	32*
Cc1ccc(-n2c(C)nnc2SCC(=O)N2CCOCC2)cc1	.	.	.	0	0	0	.	.	.
COc1ccccc1C(=O)Nc1cccc(Oc2c(F)c(F)c(F)c(F)c2F)c1	.	39	-16	-1	-16	0	.	.	.
O=C(Cc1nc2ccccc2[nH]1)c1ccc(Br)cc1	9	-31	9	11*	-1	5	2	10	6
c1ccc(CNc2nc(NCc3cccs3)nc3ccsc23)cc1	.	.	.	0	.	21	.	.	.
COc1ccc(C(=O)NC(=S)Nc2ccc(S(=O)(=O)Nc3cc(OC)ncn3)cc2)cc1	.	.	.	0	-19	-2	.	.	.
CCCCCCCC(=O)OCC(=O)[C@@]1(O)CC[C@H]2[C@@H]3CCC4=CC(=O)CC[C@]4(C)[C@H]3[C@@H](O)C[C@@]21C	58	18	4	0	-4	1	.	.	.
Cc1ccc(NS(=O)(=O)c2c(C)[nH]c(C)c2C(=O)N2CCCCC2)c(Br)c1	.	.	.	24*	0	-1	39*	2	15
CCCCc1c(C)nc(Nc2ccc(OC)cc2)[nH]c1=O	-2	29	-18	0	-2	5	.	.	.
COc1ccc(CCn2c(N)cc(=O)[nH]c2=S)cc1OC	13	47	-15	-1	-1	0	.	.	.
COc1cccc(CNC(=O)CSc2nnc3c(n2)[nH]c2ccc(C)cc23)c1	.	.	.	19*	-2	1	79*	5	46*
O=C(OCC(=O)c1c[nH]c2ccccc12)c1cccc(S(=O)(=O)N2CCCCCC2)c1	-14	48	-11	2	-3	1	.	.	.
COc1cc(/C=N/Nc2nc3ccccc3[nH]2)ccc1O	6	-34	-8	7.9*	15*	0	15*	15	32*
Cc1ccc(NC(=O)CN(C)C(=O)c2cc(S(=O)(=O)N(C)C)ccc2N2CCCC2)cc1	.	.	.	49*	-1	-1	78*	5	52*
Cc1[nH]nc(-c2ccc(O)cc2O)c1-c1nc2ccccc2s1	-15	3	20	1	-12	1	.	.	.
Cc1ccc(NC(=O)CCNS(=O)(=O)c2ccc(Br)s2)cc1	.	.	.	18*	-3	4	40*	-1	24*
COCCn1c(SCc2ccc(C(=O)OC)o2)nc2ccccc2c1=O	-14	47	-28	-1	0	3	.	.	.
SMILES	WT yeast gro inh	CHOP inh	EBV gp42 block	Tb MetRS inh	NR3A LBD binder	MPTP inh	Tb MetRS conf	Jurkat cytotox	TbMetRS FP orth
O=C(CNc1cc(S(=O)(=O)N2CCOCC2)ccc1NCC1CCCO1)Nc1cccc(F)c1 (stereo not drawn)	.	.	.	14*	-4	2	9.1*	-2	5
c1ccc2[nH]c(CCCCc3nc4ccccc4[nH]3)nc2c1	.	.	.	6.4*	-4	1	16*	1	12
CCNC(=O)CCCOc1ccc(Cl)cc1Cl	19	5	-13	6.3*	0	-1	14*	3	8
O=C(C[C@H]1C(=O)N(c2ccccc2)C[C@@H]1Cc1ccccc1)Nc1ccc(Br)cc1	.	.	.	7.6*	.	2	18*	3	11
C[C@H](CO)N1C[C@H](C)[C@@H](CN(C)S(=O)(=O)c2ccccc2)Oc2ccc(NC(=O)Nc3ccccc3)cc2C1=O	.	.	.	7.2*	4	2	19*	-3	3
Cc1ccccc1Nc1nnc(SCC(=O)NC(=O)Nc2ccc3c(c2)OCCO3)s1	-5	65	-20	.	.	.	.	.	.
COc1ccccc1CC(Cc1nc2ccccc2[nH]1)c1nc2ccccc2[nH]1 (stereo not drawn)	11	18	-21	5.7*	-2	1	11*	3	3
Clc1ccc(CN2C3=NCCN3c3ccccc32)cc1Cl	13	26	-13	7.4*	-2	-1	12*	16*	1
COc1ccc(S(=O)(=O)N2CCN(Cc3cccc(OC)c3)CC2)cc1	.	.	.	-1	-1	0	.	.	.
CC1CN(C(=O)C2CC2)C(C)CN1C(=O)C1CC1 (stereo not drawn)	1	0	-12	0	-9	1	.	.	.
COc1ccc(S(=O)(=O)N2CCc3ccccc32)cc1C(=O)O	.	.	.	0	-3	0	.	.	.
O=C(c1ccccc1)N1N=C(c2ccccc2)CC1c1ccccc1 (stereo not drawn)	.	.	.	-1	-1	0	.	.	.
CCCN(Cc1ccco1)S(=O)(=O)c1ccc(OC)c(OC)c1	.	0	3	1	0	5	.	.	.
O=C1CC(c2nc3ccccc3[nH]2)CN1c1cccc(C(F)(F)F)c1 (stereo not drawn)	-10	14	-13	21*	0	0	27*	6	10
O=C(CC1C(=O)N(c2ccc(Cl)cc2)C(=S)N1CCc1ccncc1)Nc1ccc(F)cc1 (stereo not drawn)	0	40	7	21*	29*	3	23*	2	23*
COc1ccc(CCn2c(C)cc3c(c2=O)C(c2ccc4c(c2)OCO4)C(C#N)=C(N)O3)cc1OC (stereo not drawn)	38	18	-11	16*	-2	-16	4	5	7
CC(C)(C)OC(=O)N1CCC(C(=O)Nc2ccc3c(c2)CCC3)CC1	.	.	.	0	0	1	.	.	.
